{
  "source": "ChEMBL document CHEMBL1121475",
  "about": "“Inhibitors of indoleethylamine N-methyltransferase. Derivatives of 3-methyl-2-thiazolidinimine. In vitro, in vivo, and metabolic studies” (J Med Chem, 1980)",
  "key": {"[1]": {"tested_on": "Indolethylamine N-methyltransferase (Oryctolagus cuniculus)", "assay": "Compound tested for inhibitory activity against rabbit lung Indoleethylamine-N-methyltransferase at oral dose 25 mg/kg"}, "Oryctolagus cuniculus [2]": {"tested_on": "Oryctolagus cuniculus", "assay": "Evaluation of formation of 3-Methyl-thiazolidin-2-ylideneamine from the radiolabeled compound, orally administered, from rabbit 3 urine was analyzed at 0-2 hr by Gas-liquid chromatographic analysis", "format": "ADME, organism-based", "conditions": "in vivo, po, in the assay text read “0-24 hr” for “0-2 hr”", "outline": "(§1)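 Rabbits 3 (single 100 mg/kg) and 4 (two 100 mg/kg doses 2 h apart) were gavaged with [14C]-labelled parent amide (204.6 dpm/μg). They were not killed; urine was collected 0-24 h. The metabolite was quantified by GLC of trimethylsilylated extracts against an internal-standard peak-height-ratio curve. Results are given as % of urinary radioactivity or % of administered dose, mean of two determinations.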"}, "Oryctolagus cuniculus [3]": {"tested_on": "Oryctolagus cuniculus", "assay": "Evaluation of formation of 3-Methyl-thiazolidin-2-ylideneamine from the radiolabeled compound, orally administered, from rabbit 2,4 plasma was analyzed by Gas-liquid chromatographic analysis", "format": "ADME, organism-based", "conditions": "in vivo, po", "outline": "(§2)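 Rabbit 2 was gavaged twice with [14C]-labelled parent amide, 100 mg/kg each dose (204.6 dpm/μg), 2 h apart, and killed 2 h after the second dose. Urine (0-4 h), blood, liver, lung and kidney were taken. The metabolite was measured by GLC of trimethylsilyl derivatives (3% OV-210, 95 °C, internal standard 3-ethyl-2-thiazolidinimine). Values are % of radioactivity as metabolite, mean of two determinations.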"}, "Oryctolagus cuniculus [4]": {"tested_on": "Oryctolagus cuniculus", "assay": "100 mg/kg of [14C]- radiolabeled compound was intravenously (gavage) injected in rabbit3, and radioactivity content in feces was estimated at total hours", "format": "ADME, organism-based", "conditions": "rabbit, in vivo, po, in the assay text read “orally (gavage) administered” for “intravenously (gavage) injected”", "outline": "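Rabbit given 100 mg/kg [14C]-labelled drug by gavage, 204.6 dpm/μg, in water/0.1 N HCl at 6.66 mg/mL. Rabbit 1 was killed at 2 h and liver, lung, kidney and blood taken; tissue values are μg equivalents/g and tissue:plasma ratio. Rabbit 3 was kept for urine (0-24, 24-48, 48-72 h) and feces (0-48 h), expressed as % of dose.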"}, "Oryctolagus cuniculus [5]": {"tested_on": "Oryctolagus cuniculus", "assay": "Evaluation of formation of 3-Methyl-thiazolidin-2-ylideneamine from the radiolabeled compound, orally administered, from rabbit 1,2 kidney was analyzed by Gas-liquid chromatographic analysis", "format": "ADME, organism-based", "conditions": "in vivo, po", "outline": "(§3)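 Rabbit 1 was given [14C]-labelled parent amide, 100 mg/kg (204.6 dpm/μg), orally by gavage and killed 2 h later. Urine (0-2 h), blood, liver, lung and kidney were collected. Samples were extracted, trimethylsilylated with BSA/pyridine at 70 °C for 12-16 h, and run by GLC on 3% OV-210 at 95 °C against the internal standard 3-ethyl-2-thiazolidinimine. Output is % of radioactivity present as the metabolite, mean of two determinations.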"}, "Oryctolagus cuniculus [6]": {"tested_on": "Oryctolagus cuniculus", "assay": "100 mg/kg of [14C]- radiolabeled compound was orally administered in rabbit1, and radioactivity content in urine was estimated at 0-2 hr", "conditions": "rabbit, in vivo, po"}, "Oryctolagus cuniculus [7]": {"tested_on": "Oryctolagus cuniculus", "assay": "200 mg/kg of [14C]- radiolabeled compound was intravenously (gavage) injected in rabbit4, and radioactivity content in feces was estimated at total hours", "format": "ADME, organism-based", "conditions": "rabbit, in vivo, po, in the assay text read “orally (gavage) administered” for “intravenously (gavage) injected”", "outline": "(§4)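 Rabbit given two 100 mg/kg gavage doses of [14C]-labelled drug, 2 h apart, 204.6 dpm/μg, 6.66 mg/mL in water/0.1 N HCl. Rabbit 2 was killed 2 h after the last dose and liver, lung, kidney and plasma taken (μg equivalents/g; tissue:plasma ratio). Rabbit 4 gave urine over 0-4, 0-24, 24-48 and 48-72 h and feces over 0-48 h, as % of dose.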"}, "Oryctolagus cuniculus [8]": {"tested_on": "Oryctolagus cuniculus", "assay": "100 mg/kg of [14C]- radiolabeled compound was orally (gavage) administered in rabbit3, and radioactivity content in urine was estimated at 24-48 h", "conditions": "rabbit, in vivo, po"}, "Oryctolagus cuniculus [9]": {"tested_on": "Oryctolagus cuniculus", "assay": "200 mg/kg of [14C]- radiolabeled compound was intravenously (gavage) injected in rabbit4, and radioactivity content in feces was estimated at 0-48 hr", "format": "ADME, organism-based", "conditions": "rabbit, in vivo, po, in the assay text read “orally (gavage) administered” for “intravenously (gavage) injected”", "outline": "as §4"}, "Oryctolagus cuniculus [10]": {"tested_on": "Oryctolagus cuniculus", "assay": "Evaluation of formation of 3-Methyl-thiazolidin-2-ylideneamine from the radiolabeled compound, orally administered, from rabbit 1 urine was analyzed at 0-2 hr by Gas-liquid chromatographic analysis", "conditions": "in vivo, po"}, "Oryctolagus cuniculus [11]": {"tested_on": "Oryctolagus cuniculus", "assay": "Evaluation of formation of 3-Methyl-thiazolidin-2-ylideneamine from the radiolabeled compound, orally administered, from rabbit 2,4 lung was analyzed by Gas-liquid chromatographic analysis", "format": "ADME, organism-based", "conditions": "in vivo, po", "outline": "as §2"}, "Oryctolagus cuniculus [12]": {"tested_on": "Oryctolagus cuniculus", "assay": "Percent of 3-Methyl-thiazolidin-2-ylideneamine as administered dose was reported in rabbit 3 by Gas-liquid chromatographic analysis", "format": "ADME, organism-based", "conditions": "in vivo", "outline": "as §1"}, "[13]": {"tested_on": "Indolethylamine N-methyltransferase (Oryctolagus cuniculus)", "assay": "Compound tested for inhibitory activity against rabbit lung Indoleethylamine-N-methyltransferase at 5 mg/kg intravenously*p< 0.05"}, "Oryctolagus cuniculus [14]": {"tested_on": "Oryctolagus cuniculus", "assay": "200 mg/kg of [14C]- radiolabeled compound was orally administered in rabbit4, and radioactivity content in urine was estimated at", "conditions": "rabbit, in vivo, po"}, "Oryctolagus cuniculus [15]": {"tested_on": "Oryctolagus cuniculus", "assay": "200 mg/kg of [14C]- radiolabeled compound was orally administered in rabbit4, and radioactivity content in urine was estimated at 48-72 h", "conditions": "rabbit, in vivo, po"}, "Oryctolagus cuniculus [16]": {"tested_on": "Oryctolagus cuniculus", "assay": "Radioactivity measurements were performed following oral administration of the 100 mg/kg in rabbit 5 after 2 hr in plasma", "format": "ADME, organism-based", "design": "dose 100 mg/kg, route oral", "conditions": "in vivo", "outline": "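Male rabbits (900-1060 g) received [14C]-labelled parent amide, 100 mg/kg (251.7 dpm/μg, pH about 4.5), by gavage. At 2 or 6 h they were killed by air injection into the ear vein. Blood was drawn by cardiac puncture; brain and lung were homogenized in water (1 g = 10 mL). Radioactivity is expressed as μg equivalents of parent per g or mL.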"}, "[17]": {"tested_on": "Indolethylamine N-methyltransferase (Oryctolagus cuniculus)", "assay": "In vivo evaluation of specific activity against rabbit lung Indoleethylamine-N-methyltransferase at oral dose of 25 mg/kg"}, "Oryctolagus cuniculus [18]": {"tested_on": "Oryctolagus cuniculus", "assay": "100 mg/kg of [14C]- radiolabeled compound was orally (gavage) administered in rabbit3, and radioactivity content in urine was estimated at 48-72 h", "conditions": "rabbit, in vivo, po"}, "Oryctolagus cuniculus [19]": {"tested_on": "Oryctolagus cuniculus", "assay": "100 mg/kg of [14C]- radiolabeled compound was orally administered in rabbit3, and radioactivity content in feces was estimated at 0-48 hr", "conditions": "rabbit, in vivo, po"}, "Oryctolagus cuniculus [20]": {"tested_on": "Oryctolagus cuniculus", "assay": "Evaluation of formation of 3-Methyl-thiazolidin-2-ylideneamine from the radiolabeled compound, orally administered, from rabbit 1,2 lung was analyzed by Gas-liquid chromatographic analysis", "format": "ADME, organism-based", "conditions": "in vivo, po", "outline": "as §3"}},
  "data": [
    {"smiles": "CN1CCS/C1=N\\C(=O)CCC(=O)/N=C1/SCCN1C", "values": [
      {"measurement": "inhibition", "setting": "[1]", "value": 76.1, "unit": "%"},
      {"measurement": "Radioactivity", "setting": "Oryctolagus cuniculus [2]", "value": 51.3, "unit": "%"},
      {"measurement": "Radioactivity", "setting": "Oryctolagus cuniculus [3]", "value": 48.9, "unit": "%"},
      {"measurement": "Administered dose", "setting": "Oryctolagus cuniculus [4]", "value": 90.7, "unit": "%"},
      {"measurement": "Radioactivity", "setting": "Oryctolagus cuniculus [5]", "value": 72.8, "unit": "%"},
      {"measurement": "Administered dose", "setting": "Oryctolagus cuniculus [6]", "value": 48.8, "unit": "%"},
      {"measurement": "Administered dose", "setting": "Oryctolagus cuniculus [7]", "value": 94, "unit": "%"},
      {"measurement": "Administered dose", "setting": "Oryctolagus cuniculus [8]", "value": 0.8, "unit": "%"},
      {"measurement": "Administered dose", "setting": "Oryctolagus cuniculus [9]", "value": 6, "unit": "%"},
      {"measurement": "Percent of urinary radioactivity", "setting": "Oryctolagus cuniculus [10]", "value": 57.2, "unit": "%"},
      {"measurement": "Radioactivity", "setting": "Oryctolagus cuniculus [11]", "value": 75.4, "unit": "%"},
      {"measurement": "Administered dose", "setting": "Oryctolagus cuniculus [12]", "value": 41.2, "unit": "%"},
      {"measurement": "inhibition", "setting": "[13]", "value": 64, "unit": "%"},
      {"measurement": "Administered dose", "setting": "Oryctolagus cuniculus [14]", "value": 87.1, "unit": "%"},
      {"measurement": "Administered dose", "setting": "Oryctolagus cuniculus [15]", "value": 0.1, "unit": "%"},
      {"measurement": "Radioactivity level", "setting": "Oryctolagus cuniculus [16]", "value": 14.2, "unit": "µg/mL"},
      {"measurement": "Specific activity", "setting": "[17]", "value": 14100, "unit": "dpm"},
      {"measurement": "Administered dose", "setting": "Oryctolagus cuniculus [18]", "value": 0.2, "unit": "%"},
      {"measurement": "Administered dose", "setting": "Oryctolagus cuniculus [19]", "value": 3.8, "unit": "%"},
      {"measurement": "Radioactivity", "setting": "Oryctolagus cuniculus [20]", "value": 92.9, "unit": "%"}
    ]}
  ]
}
